Test results as given in ChEMBL document CHEMBL4393678, “Novel Tetrahydroquinazolinamines as Selective Histamine 3 Receptor Antagonists for the Treatment of Obesity” (J Med Chem, 2019).
Active and inactive are the calls of the source. No cut-off for these calls is given here.

Legend:
[1] = Drug level in C57BL/6J mouse serum assessed as metabolite formation treated with 4-(4-Methoxyphenyl)-8-methyl-5,6,7,8-tetrahydroquinazolin-2-amine at 20 mg/kg, po by LC-MS/MS analysis; assay type: ADME, organism-based; details: in vivo
Method in brief: (§1)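 After a single 20 mg/kg oral dose in fasted male C57BL/6J mice (n=5 per time point), the demethylated metabolite was measured by LC-MS/MS (m/z 256.1→240.1) in serum and brain homogenate up to 24 h. Metabolite/parent AUC ratio was derived.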

[2] = Drug level in C57BL/6J mouse brain assessed as metabolite formation treated with 4-(4-Methoxyphenyl)-8-methyl-5,6,7,8-tetrahydroquinazolin-2-amine at 20 mg/kg, po by LC-MS/MS analysis; assay type: ADME, organism-based; details: in vivo; method in brief: as §1
[3] = molecular target: Histamine H1 receptor (Homo sapiens) (UniProt P35367); assay: Agonist activity at H1R (unknown origin) expressed in HEK293 cells harboring luc2P/NFAT-RE plasmid at 10 uM after 6 to 8 hrs by luciferase reporter gene assay; assay type: cell-based
Histamine H1 receptor (Homo sapiens), sequence (P35367 whole entry): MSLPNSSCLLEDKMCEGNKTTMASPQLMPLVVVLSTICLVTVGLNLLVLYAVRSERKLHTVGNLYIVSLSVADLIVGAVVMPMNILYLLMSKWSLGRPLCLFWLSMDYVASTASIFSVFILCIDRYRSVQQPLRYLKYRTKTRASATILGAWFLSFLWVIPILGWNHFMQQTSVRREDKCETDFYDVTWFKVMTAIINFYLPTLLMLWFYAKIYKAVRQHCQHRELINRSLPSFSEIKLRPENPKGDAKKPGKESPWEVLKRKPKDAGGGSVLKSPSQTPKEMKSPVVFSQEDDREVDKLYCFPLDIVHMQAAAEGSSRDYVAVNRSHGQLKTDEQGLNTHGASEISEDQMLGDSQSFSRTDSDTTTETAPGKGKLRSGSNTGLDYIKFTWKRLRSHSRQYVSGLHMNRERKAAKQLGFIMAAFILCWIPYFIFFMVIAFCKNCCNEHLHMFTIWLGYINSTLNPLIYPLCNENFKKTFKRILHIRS
Method in brief: (§2)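 NFAT-RE luciferase assay in HEK293T cells transiently co-transfected with luc2P/NFAT-RE plasmid and receptor plasmid. Cells plated in DMEM and incubated overnight at 37 °C, 5% CO₂. Compounds and reference ligands applied for 6-8 h. Luciferase read after adding Bright-Glo substrate (1 mg/ml final).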

Histamine H2 receptor [4] = molecular target: T1, Histamine H2 receptor (Homo sapiens, UniProt P25021); assay: Agonist activity at recombinant human Gs-coupled H2 receptor expressed in HEK293T cells assessed as inhibition of forskolin-stimulated cAMP accumulation preincubated for 10 to 15 followed by forskolin-stimulation by Glo-sensor assay; assay type: functional, cell-based
T1 sequence (P25021 whole entry): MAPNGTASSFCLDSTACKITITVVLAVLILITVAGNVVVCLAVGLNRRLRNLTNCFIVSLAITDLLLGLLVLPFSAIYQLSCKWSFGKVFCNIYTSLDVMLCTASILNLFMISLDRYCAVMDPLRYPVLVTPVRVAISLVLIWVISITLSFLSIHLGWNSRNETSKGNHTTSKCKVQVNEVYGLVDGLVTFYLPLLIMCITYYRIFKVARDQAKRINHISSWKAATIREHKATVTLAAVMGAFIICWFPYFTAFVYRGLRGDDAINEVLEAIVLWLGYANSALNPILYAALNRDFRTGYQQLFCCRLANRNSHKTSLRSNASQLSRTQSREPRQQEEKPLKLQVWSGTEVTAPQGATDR

[5] = molecular target: Histamine H4 receptor (Homo sapiens) (UniProt Q9H3N8); assay: (§3) Antagonist activity at recombinant human Gi-coupled H4 receptor expressed in HEK293T cells assessed as reduction in histamine-induced inhibition of forskolin-stimulated cAMP accumulation at 10 uM preincubated for 10 to 15 followed by histamine addition for 10 mins and subsequent forskolin-stimulation by Glo-sensor assay; assay type: functional, cell-based
Histamine H4 receptor (Homo sapiens), sequence (Q9H3N8 whole entry): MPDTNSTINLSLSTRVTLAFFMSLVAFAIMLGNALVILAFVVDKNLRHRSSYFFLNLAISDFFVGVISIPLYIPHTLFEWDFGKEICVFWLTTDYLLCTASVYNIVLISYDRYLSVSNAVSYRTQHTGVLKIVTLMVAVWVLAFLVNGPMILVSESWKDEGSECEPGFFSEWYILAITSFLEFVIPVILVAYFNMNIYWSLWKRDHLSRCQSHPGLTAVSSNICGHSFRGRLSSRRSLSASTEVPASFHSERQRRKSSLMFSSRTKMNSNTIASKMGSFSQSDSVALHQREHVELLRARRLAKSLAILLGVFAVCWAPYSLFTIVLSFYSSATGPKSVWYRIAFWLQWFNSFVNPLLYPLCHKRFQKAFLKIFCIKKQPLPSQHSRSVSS

Histamine H3 receptor [6] = molecular target: T2, Histamine H3 receptor (Homo sapiens, UniProt Q9Y5N1); assay: as §3, with “H3” for “H4”, “accumulation” for “accumulation at 10 uM”; assay type: functional, cell-based
T2 sequence (Q9Y5N1 whole entry): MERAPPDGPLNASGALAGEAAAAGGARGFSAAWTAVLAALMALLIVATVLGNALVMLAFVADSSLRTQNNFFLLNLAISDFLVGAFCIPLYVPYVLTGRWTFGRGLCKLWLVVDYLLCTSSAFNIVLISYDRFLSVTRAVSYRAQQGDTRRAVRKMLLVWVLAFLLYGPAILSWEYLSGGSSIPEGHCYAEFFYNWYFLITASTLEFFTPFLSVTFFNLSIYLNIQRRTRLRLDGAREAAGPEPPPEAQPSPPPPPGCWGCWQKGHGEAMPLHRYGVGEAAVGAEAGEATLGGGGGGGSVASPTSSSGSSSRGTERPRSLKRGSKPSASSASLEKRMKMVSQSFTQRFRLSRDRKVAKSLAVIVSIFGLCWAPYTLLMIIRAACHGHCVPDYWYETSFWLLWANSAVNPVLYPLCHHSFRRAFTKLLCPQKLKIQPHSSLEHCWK

[7] = molecular target: Histamine H4 receptor (Homo sapiens) (UniProt Q9H3N8); assay: Agonist activity at recombinant human Gi-coupled H4 receptor expressed in HEK293T cells assessed as inhibition of forskolin-stimulated cAMP accumulation at 10 uM preincubated for 10 to 15 followed by forskolin-stimulation by Glo-sensor assay; assay type: functional, cell-based
[8] = molecular target: Histamine H1 receptor (Homo sapiens) (UniProt P35367); assay: Antagonist activity at H1R (unknown origin) expressed in HEK293 cells harboring luc2P/NFAT-RE plasmid at 10 uM after 6 to 8 hrs by luciferase reporter gene assay; assay type: cell-based; method in brief: as §2
Histamine H2 receptor [9] = molecular target: T1, Histamine H2 receptor; assay: Agonist activity at recombinant human Gs-coupled H2 receptor expressed in HEK293T cells assessed as inhibition of forskolin-stimulated cAMP accumulation at 10 uM preincubated for 10 to 15 followed by forskolin-stimulation by Glo-sensor assay relative to control; assay type: functional, cell-based; design: scale not given: the % may be the effect or the level left
Method in brief: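 HEK293T cells were transiently co-transfected with GloSensor-22F cAMP plasmid and human H2R plasmid, then held 15–18 h at 37 °C in 5% CO2. Cells were loaded with sodium luciferin (1 mg/ml) for 90 min. Agonist mode used 10 µM compound, with luminescence read directly after 10–15 min. Screening was in triplicate, scored as ≥50% change versus control.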

Mus musculus [10] = assay: Anti-obesity activity in high fat diet-induced obese C57BL/6J mouse model assessed as reduction in body weight at 10 mg/kg, po; assay type: functional, organism-based; details: TDE = time-dependent effect
Method in brief: (§4)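 Male C57BL/6J mice (6–8 weeks, 22–25 g) on high-fat diet, with a normal-chow group included. Daily chronic oral dosing against vehicle for six weeks. Percent body weight change followed over the treatment days, and net body weight change taken at six weeks. n=5-6 per group. Two-way ANOVA, or one-way ANOVA with Newman-Keuls test.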

Mus musculus [11] = assay: Anti-obesity activity in high fat diet-induced obese C57BL/6J mouse model assessed as change in body weight at 10 mg/kg, po measured after 6 weeks (reference value: 3.86 +/- 0.99 g); assay type: functional; method in brief: as §4
Mus musculus [12] = assay: Anorexic effect in high fat diet-induced obese C57BL/6J mouse model assessed as reduction in cumulative food intake at 10 mg/kg, po pretreated for 30 mins followed by food addition measured after 4 hrs relative to control; assay type: functional; design: scale not given: the % may be the effect or the level left
Method in brief: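 Male C57BL/6J mice on high-fat diet, starved 12 h (8 am–8 pm) with water available, housed singly. Oral dose in 5% gum acacia in normal saline, vehicle group alongside. Food given 30 min after dosing, and cumulative intake measured over the 4 h night phase (9 pm–1 am). One-way ANOVA with Newman-Keuls test.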

Mus musculus [13] = assay: Anti-obesity activity in high fat diet-induced obese C57BL/6J mouse model assessed as reduction in body fat mass at 10 mg/kg, po measured after 6 weeks relative to control by NMR-based magnetic resonance imaging analysis; assay type: functional; design: scale not given: the % may be the effect or the level left
Method in brief: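 Male C57BL/6J mice on high-fat diet dosed orally for six weeks against a vehicle-treated high-fat diet group and a chow group. Body composition (fat mass, lean mass, % body fat) measured by EchoMRI live scanning. n=5-6. One-way ANOVA with Newman-Keuls test.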

Mus musculus [14] = assay: Anorexic effect in 12 hrs fasted db/db-induced obese C57BL/6J mouse model assessed as reduction in cumulative food intake at 20 mg/kg, ip pretreated for 30 mins followed by food addition measured after 4 hrs; assay type: functional, organism-based
Histamine H3 receptor [15] = molecular target: T2, Histamine H3 receptor; assay: Displacement of [3H]N-alpha-methylhistamine from recombinant human H3 receptor expressed in HEK293T cells measured after 90 mins by liquid scintillation counting method; assay type: cell-based
[16] = molecular target: T3, Cholecystokinin receptor type A (Homo sapiens, UniProt P32238); assay: Displacement of [I125]bolton hunter-CCK-8S from recombinant human CCK1 receptor expressed in stable CHO cells measured after 1 to 2 hrs by microscintillation counting method; assay type: cell-based
T3 sequence (P32238 whole entry): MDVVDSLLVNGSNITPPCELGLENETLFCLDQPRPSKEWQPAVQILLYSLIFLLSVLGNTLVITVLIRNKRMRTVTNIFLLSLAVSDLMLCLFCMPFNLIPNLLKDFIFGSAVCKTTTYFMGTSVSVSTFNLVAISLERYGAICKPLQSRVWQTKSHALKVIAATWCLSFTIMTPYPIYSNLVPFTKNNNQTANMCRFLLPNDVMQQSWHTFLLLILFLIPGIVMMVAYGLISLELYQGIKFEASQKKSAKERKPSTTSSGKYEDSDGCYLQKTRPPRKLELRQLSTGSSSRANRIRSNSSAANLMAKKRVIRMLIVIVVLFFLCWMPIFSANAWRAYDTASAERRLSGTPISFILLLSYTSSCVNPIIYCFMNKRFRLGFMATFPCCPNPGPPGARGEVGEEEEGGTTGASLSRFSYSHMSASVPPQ

SMILES	Activity [3]	inhibition [5]	IC50 (Histamine H3 receptor [6])	Activity [7]	inhibition [8]	Activity (Histamine H2 receptor [9])	EC50 (Histamine H2 receptor [4]; read-out: EC50)	other results
CC1CCCc2c(-c3ccc(O)cc3)nc(N)nc21 (stereo not drawn)	–	–	–	–	–	–	–	Drug metabolism [1]: Metabolite_Detected; Drug metabolism [2]: Metabolite_Detected
CC1CCCc2c(-c3cccnc3)nc(N)nc21 (stereo not drawn)	inactive	inactive	6800 nM	inactive	inactive	< 50%	–	EC50 (Histamine H2 receptor [4]): Not Active
CC1CCCc2c(-c3ccc(C#N)cc3)nc(N)nc21 (stereo not drawn)	inactive	inactive	5500 nM	inactive	inactive	< 50%	–	EC50 (Histamine H2 receptor [4]): Not Active
C[C@H]1CNCCc2ccc(Cl)cc21 [LORCASERIN]	–	–	–	–	–	–	–	Activity (Mus musculus [10]): Tde; Activity (Mus musculus [11]): 0.95 g; Activity (Mus musculus [12]): 40%; Activity (Mus musculus [13]): 22.4%
CC(N)(Cc1cnc[nH]1)C(=O)O (racemic)	–	–	–	–	–	–	–	Activity (Mus musculus [14]): inactive
Cc1ccc(-c2nc(N)nc3c2CCCC3C)cc1 (stereo not drawn)	inactive	inactive	2930 nM	inactive	inactive	50%	880 nM	–
COc1ccc(-c2nc(N)nc3c2CCCC3)cc1	inactive	inactive	2750 nM	inactive	inactive	–	1390 nM	EC50 (Histamine H2 receptor [4]; read-out: pEC50 (converted)): 1290 nM
COc1ccc(-c2nc(N)nc3c2CC(C)CC3)cc1 (stereo not drawn)	inactive	inactive	4680 nM	inactive	inactive	50%	2120 nM	–
CC1CCCc2c(-c3cccc(Br)c3)nc(N)nc21 (stereo not drawn)	inactive	inactive	90 nM	inactive	inactive	50%	840 nM	EC50 (Histamine H2 receptor [4]; read-out: pEC50 (converted)): 316 nM
Cc1ccc(C2(O)CCN(c3nc(C)nc4ccsc34)CC2)nc1	–	–	–	–	–	–	–	Ki (Histamine H3 receptor [15]): 6.07 nM
CC1CCCc2c1nc(N)nc2C1CCCCC1 (stereo not drawn)	inactive	inactive	240 nM	inactive	inactive	50%	360 nM	–
CC1CCCc2c(-c3ccc(Br)cc3)nc(N)nc21 (stereo not drawn)	inactive	inactive	3100 nM	inactive	inactive	< 50%	–	EC50 (Histamine H2 receptor [4]): Not Active
COc1ccc(-c2nc(NC(=O)c3cc4ccccc4n3CC(=O)O)ncc2CC2CCCCC2)c(OC)c1	–	–	–	–	–	–	–	IC50 [16]: < 50 nM
CC1CCCc2c(-c3ccccc3)nc(N)nc21 (stereo not drawn)	inactive	inactive	1300 nM	inactive	inactive	50%	100 nM	–
c1ccc(CNc2ccnc(Nc3ccc(OCCN4CCCCC4)cc3)n2)cc1	–	–	–	–	–	–	–	Ki (Histamine H3 receptor [15]): 4.49 nM
CC1CCCc2c(-c3ccc(F)cc3)nc(N)nc21 (stereo not drawn)	inactive	inactive	560 nM	inactive	inactive	–	80 nM	–
CCCCc1cc(-c2ccc(OC)cc2)nc(N)n1	inactive	inactive	4450 nM	inactive	inactive	–	5180 nM	EC50 (Histamine H2 receptor [4]; read-out: pEC50 (converted)): 5250 nM
COc1cccc(-c2nc(N)nc3c2CCCC3C)c1 (stereo not drawn)	inactive	inactive	70 nM	inactive	inactive	50%	250 nM	–
CC1CCCc2c(-c3cccc4ccccc34)nc(N)nc21 (stereo not drawn)	inactive	inactive	2710 nM	inactive	inactive	< 50%	–	EC50 (Histamine H2 receptor [4]): Not Active
CC1CCCc2c(-c3ccc(Cl)cc3)nc(N)nc21 (stereo not drawn)	inactive	inactive	900 nM	inactive	inactive	50%	80 nM	–
CC1CCCc2c(-c3ccc([N+](=O)[O-])cc3)nc(N)nc21 (stereo not drawn)	inactive	inactive	12300 nM	inactive	inactive	50%	5290 nM	EC50 (Histamine H2 receptor [4]; read-out: pEC50 (converted)): 5370 nM
CC1CCCc2c(-c3cccc(O)c3)nc(N)nc21 (stereo not drawn)	inactive	inactive	4610 nM	inactive	inactive	< 50%	–	EC50 (Histamine H2 receptor [4]): Not Active
